From ChEMBL document CHEMBL1134118, “Inhibition of serine proteases: activity of 1,3-diazetidine-2,4-diones” (Bioorg Med Chem Lett, 2001)
Active and inactive are the calls of the source. The calls are words filed in the database; no cut-off is given here.

Tests used:
[1] = target: T1, Cathepsin G (Homo sapiens, UniProt P08311); assay: Compound was evaluated for its inhibitory activity against human cathepsin G
T1 sequence (P08311 whole entry): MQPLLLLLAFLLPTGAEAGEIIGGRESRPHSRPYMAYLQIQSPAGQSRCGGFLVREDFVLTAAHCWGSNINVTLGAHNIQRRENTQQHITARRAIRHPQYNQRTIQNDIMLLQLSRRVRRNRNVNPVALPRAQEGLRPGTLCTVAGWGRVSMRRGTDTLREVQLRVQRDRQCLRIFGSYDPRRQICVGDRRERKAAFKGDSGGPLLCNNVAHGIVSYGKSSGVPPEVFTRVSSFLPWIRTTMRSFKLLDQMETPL

[2] = target: T2, Neutrophil elastase (Homo sapiens, UniProt P08246); assay: Compound was evaluated for its inhibitory activity against human neutrophil elastase
T2 sequence (P08246 whole entry): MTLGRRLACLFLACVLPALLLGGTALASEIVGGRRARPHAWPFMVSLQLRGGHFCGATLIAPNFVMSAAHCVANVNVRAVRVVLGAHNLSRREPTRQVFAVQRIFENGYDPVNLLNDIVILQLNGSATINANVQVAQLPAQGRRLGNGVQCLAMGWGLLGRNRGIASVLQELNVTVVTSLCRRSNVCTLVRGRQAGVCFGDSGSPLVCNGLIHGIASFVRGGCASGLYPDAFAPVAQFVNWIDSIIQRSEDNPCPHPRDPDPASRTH
Method in brief: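 Purified human neutrophil elastase with chromogenic substrate N-succinyl-Ala-Ala-Val-pNA. Buffer 50 mM Tris-HCl pH 8.0 containing 2 mM CaCl2.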

[3] = target: T3, Plasminogen (Homo sapiens, UniProt P00747); assay: Compound was evaluated for its inhibitory activity against human plasmin
Method in brief: (§1)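 Purified human plasmin assayed with chromogenic substrate Chromozym PL. Buffer 50 mM Tris-HCl pH 7.5 containing 50 mM NaCl.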

[4] = target: T4, Chymase (Homo sapiens, UniProt P23946); assay: Compound was evaluated for its inhibitory activity against human Serine protease chymase up to a concentration > 10000 nM; NA= not active
T4 sequence (P23946 whole entry): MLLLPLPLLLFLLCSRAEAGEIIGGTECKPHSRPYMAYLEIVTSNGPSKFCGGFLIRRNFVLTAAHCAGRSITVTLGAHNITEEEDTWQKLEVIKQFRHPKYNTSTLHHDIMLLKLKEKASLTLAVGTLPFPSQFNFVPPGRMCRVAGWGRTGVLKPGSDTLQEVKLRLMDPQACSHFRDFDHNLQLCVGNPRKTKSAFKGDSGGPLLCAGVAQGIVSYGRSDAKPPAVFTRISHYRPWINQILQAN
Method in brief: (§2)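 Purified human chymase preincubated with inhibitor (DMSO solution) for 30 min at 37 °C in 0.1 M Tris–HCl pH 8.0 with 1.8 M NaCl. Reaction started with succinyl-Ala-Ala-Pro-Phe-p-nitroanilide. Absorbance at 405 nm read after 2 h at 37 °C. IC50 calculated from inhibition of p-nitroaniline formation at each concentration.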

[5] = target: Prothrombin (Homo sapiens, UniProt P00734); assay: Compound was evaluated for its inhibitory activity against human thrombin
Method in brief: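 Purified thrombin with a chromogenic substrate. Buffer 0.1 M Tris-HCl pH 8.0 containing 10 mM CaCl2 and 0.1 M NaCl.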

[6] = target: T5, Serine protease 1 (Bos taurus, UniProt P00760); assay: Compound was evaluated for its inhibitory activity against bovine pancreatic trypsin
T5 sequence (P00760 whole entry): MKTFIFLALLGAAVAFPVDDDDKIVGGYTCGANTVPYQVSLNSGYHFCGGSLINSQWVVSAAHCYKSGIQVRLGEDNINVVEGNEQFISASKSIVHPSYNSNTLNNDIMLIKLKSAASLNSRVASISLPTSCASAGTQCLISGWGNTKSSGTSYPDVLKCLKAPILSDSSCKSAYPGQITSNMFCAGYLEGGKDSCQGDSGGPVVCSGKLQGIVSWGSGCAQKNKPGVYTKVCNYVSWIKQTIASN
Method in brief: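 Purified trypsin with a chromogenic substrate. Buffer 50 mM Tris-HCl pH 8.0 containing 2 mM CaCl2.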

[7] = target: T4, Chymase; assay: Compound was evaluated for its inhibitory activity against human Serine protease chymase; method in brief: as §2
[8] = Half life was determined; assay type: ADME; conditions: sodium methoxide 10 mM in methanol, 21 °C
Method in brief: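 Chemical stability: 1 μmol compound added to 1 mL of 10 mM sodium methoxide in methanol, stirred at 21 °C. Aliquots removed every 2 h and analysed by reverse-phase HPLC to give t1/2.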

[9] = target: T3, Plasminogen; assay: Compound was evaluated for its inhibitory activity against human plasmin up to a concentration > 1000 nM; NA= not activity; conditions: in the assay text read “> 10000 nM” for “> 1000 nM”; method in brief: as §1

T3 sequence (P00747 97-580 limits assumed): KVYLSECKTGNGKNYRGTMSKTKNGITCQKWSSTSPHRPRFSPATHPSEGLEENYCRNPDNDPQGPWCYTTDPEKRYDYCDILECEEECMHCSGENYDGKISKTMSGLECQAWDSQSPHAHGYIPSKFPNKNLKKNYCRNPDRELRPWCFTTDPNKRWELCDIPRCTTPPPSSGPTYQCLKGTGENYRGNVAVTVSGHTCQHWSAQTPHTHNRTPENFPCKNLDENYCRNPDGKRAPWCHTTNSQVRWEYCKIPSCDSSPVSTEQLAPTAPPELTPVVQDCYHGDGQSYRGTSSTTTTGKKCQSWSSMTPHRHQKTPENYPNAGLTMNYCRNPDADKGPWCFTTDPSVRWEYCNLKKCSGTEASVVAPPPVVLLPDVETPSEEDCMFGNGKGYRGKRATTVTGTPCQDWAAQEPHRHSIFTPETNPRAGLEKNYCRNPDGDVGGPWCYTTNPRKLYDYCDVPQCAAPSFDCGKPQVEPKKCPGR
T3 sequence (P00747 581-810 limits assumed): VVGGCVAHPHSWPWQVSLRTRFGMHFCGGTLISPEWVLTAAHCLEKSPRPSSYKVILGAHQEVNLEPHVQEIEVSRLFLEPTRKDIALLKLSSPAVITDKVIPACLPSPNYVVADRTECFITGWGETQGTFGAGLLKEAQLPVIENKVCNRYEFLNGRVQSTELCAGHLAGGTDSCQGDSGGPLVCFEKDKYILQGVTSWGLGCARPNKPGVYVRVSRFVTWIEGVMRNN

IC50 [2] [nM]	IC50 [5] [nM]	IC50 [6] [nM]	IC50 [7] [nM]	SMILES	also measured
58	5600	39000		CCN1C(=O)N(CC)C1=O	IC50 [1]: 740 nM; IC50 [3]: > 10000 nM; IC50 [4]: Not Active
			2.3	COc1cccc(CN2C(=O)N(Cc3cccc(OC)c3)C2=O)c1	
			0.85	O=C1N(Cc2ccc3c(c2)OCO3)C(=O)N1Cc1ccc2c(c1)OCO2	
100	72	39	4	O=C1N(Cc2ccccc2)C(=O)N1Cc1ccccc1	IC50 [3]: 2900 nM; half-life [8]: 9.5 h
				CCOC(=O)CN1C(=O)N(CC(=O)OCC)C1=O	IC50 [4]: Not Active
230	2300	200	140	Cc1ccc(N2C(=O)N(c3ccc(C)cc3)C2=O)cc1	NA [9]: inactive
			2	COc1ccc(CN2C(=O)N(Cc3ccc(OC)cc3)C2=O)cc1	
			48	O=C1N(c2ccc3c(c2)OCO3)C(=O)N1c1ccc2c(c1)OCO2	
